Converted amounts (≈) assume the structure as drawn.
Columns and labels:
Assay type in all cases: functional
Klebsiella aerogenes [1] = assay: Antimicrobial activity against Enterobacter aerogenes Ea1 expressing TEM-24b gene
How it was run: (§1)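 Clinical isolates from private health care centers. β-Lactamase content was assigned by isoelectric focusing, PCR with blaTEM-, blaSHV- and blaCTX-M-specific primers, and sequencing. MICs (μg/ml) were reported for amoxicillin, cefoxitin, cefotaxime, ceftazidime, imipenem and ertapenem. Amoxicillin, cefotaxime and ceftazidime were also tested with clavulanic acid held at a fixed 2 μg/ml.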

Escherichia coli [2] = assay: Antimicrobial activity against Escherichia coli Ec10 expressing TEM-24b gene
How it was run: (§2)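 β-Lactam MICs (μg/ml) measured against clinical Enterobacteriaceae isolates collected from private health care centers. Enzyme content of each isolate was assigned by isoelectric focusing, PCR with blaTEM/blaSHV/blaCTX-M primers and sequencing, with cloning to separate coexisting TEM or SHV genes. In combination tests, the β-lactamase inhibitor clavulanic acid was held at a fixed 2 μg/ml.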

Proteus mirabilis [3] = assay: Antimicrobial activity against Proteus mirabilis Pm4 expressing TEM-21 gene; how it was run: as §1
Klebsiella aerogenes [4] = assay: Antimicrobial activity against Enterobacter aerogenes Ea2 expressing TEM-3 AmpC gene; how it was run: as §1
Escherichia coli [5] = assay: Antimicrobial activity against Escherichia coli Ec4 expressing CTX-M-1 AmpC gene; how it was run: as §2
Escherichia coli [6] = assay: Antimicrobial activity against Escherichia coli Ec5 expressing CTX-M-2 TEM-1 gene; how it was run: as §2
Proteus mirabilis [7] = assay: Antimicrobial activity against Proteus mirabilis Pm1-Pm3 expressing TEM-24b gene; how it was run: as §1
Escherichia coli [8] = assay: Antimicrobial activity against Escherichia coli Ec9 expressing TEM-24b TEM-26 gene; how it was run: as §2
Escherichia coli [9] = assay: Antimicrobial activity against Escherichia coli Ec7 expressing SHV-12 IRT-6 gene; how it was run: as §1
Klebsiella oxytoca = assay: Antimicrobial activity against Klebsiella oxytoca expressing TEM-11 gene; how it was run: as §1
Morganella morganii = assay: Antimicrobial activity against Morganella morganii expressing TEM-24b AmpC gene; how it was run: as §2
Enterobacter cloacae = assay: Antimicrobial activity against Enterobacter cloacae Ecl1 expressing TEM-24b AmpC TEM-1 gene; how it was run: as §2
Escherichia coli [10] = assay: Antimicrobial activity against Escherichia coli Ec2 containing pEc1-B plasmid expressing CTX-M-15 TEM-1 OXA-1 gene; how it was run: as §1
Klebsiella pneumoniae [11] = assay: Antimicrobial activity against Klebsiella pneumoniae Kp1 expressing SHV-4 gene; how it was run: as §2
Klebsiella pneumoniae [12] = assay: Antimicrobial activity against Klebsiella pneumoniae Kp2 expressing TEM-15 gene; how it was run: as §2
Klebsiella aerogenes [13] = assay: Antimicrobial activity against Enterobacter aerogenes Ea2 expressing TEM-3 gene; how it was run: as §1
Klebsiella pneumoniae [14] = assay: Antimicrobial activity against Klebsiella pneumoniae Kp3 expressing SHV-2a TEM-1 gene; how it was run: as §2
Klebsiella pneumoniae [15] = assay: Antimicrobial activity against Klebsiella pneumoniae Kp2 expressing TEM-15 TEM-17 TEM-1 gene; how it was run: as §2
Escherichia coli [16] = assay: Antimicrobial activity against Escherichia coli Ec2-a containing pEc1-C plasmid expressing CTX-M-15 OXA-1 gene; how it was run: as §1
Klebsiella pneumoniae [17] = assay: Antimicrobial activity against Klebsiella pneumoniae Kp4 expressing SHV-12 SHV-1 and plasmid-mediated cephalosporinase CMY-4; how it was run: as §2
Klebsiella pneumoniae [18] = assay: Antimicrobial activity against Klebsiella pneumoniae Kp5 expressing plasmid-mediated cephalosporinase ACC-1 and TEM-1; how it was run: as §2
Escherichia coli [19] = assay: Antimicrobial activity against Escherichia coli Ec6 expressing CTX-M-14 gene; how it was run: as §2
Escherichia coli [20] = assay: Antimicrobial activity against Escherichia coli Ec3 expressing CTX-M-15 TEM-1 OXA-1 gene; how it was run: as §2
Escherichia coli [21] = assay: Antimicrobial activity against Escherichia coli Ec1 containing pEc1-A plasmid expressing CTX-M-15 TEM-1 OXA-1 gene; how it was run: as §2
Escherichia coli [22] = assay: Antimicrobial activity against Escherichia coli Ec2 containing pEc1-D plasmid expressing CTX-M-15 TEM-1 OXA-1gene; how it was run: as §2
Escherichia coli [23] = assay: Antimicrobial activity against Escherichia coli Ec8 expressing TEM-21 AmpC gene; how it was run: as §1
Klebsiella aerogenes [24] = assay: Antimicrobial activity against Enterobacter aerogenes Ea1 expressing TEM-24b AmpC +/- TEM-1 or TEM-2 gene; how it was run: as §2

Row | Compound | MIC (Klebsiella aerogenes [1]) | MIC (Escherichia coli [2]) | MIC (Proteus mirabilis [3]) | MIC (Klebsiella aerogenes [4]) | MIC (Escherichia coli [5]) | MIC (Escherichia coli [6]) | MIC (Proteus mirabilis [7]) | MIC (Escherichia coli [8]) | MIC (Escherichia coli [9]) | MIC (Klebsiella oxytoca) | MIC (Morganella morganii) | MIC (Enterobacter cloacae) | MIC (Escherichia coli [10]) | MIC (Klebsiella pneumoniae [11]) | MIC (Klebsiella pneumoniae [12]) | MIC (Klebsiella aerogenes [13]) | MIC (Klebsiella pneumoniae [14]) | MIC (Klebsiella pneumoniae [15]) | MIC (Escherichia coli [16]) | MIC (Klebsiella pneumoniae [17]) | also measured
1 | CO/N=C(\C(=O)N[C@@H]1C(=O)N2C(C(=O)O)=C(COC(C)=O)CS[C@H]12)c1csc(N)n1 [CEFOTAXIME] | 1 µg/mL (≈ 2.2 µM) | 2 µg/mL (≈ 4.39 µM) | 2 µg/mL (≈ 4.39 µM) | 4 µg/mL (≈ 8.78 µM) | 64 µg/mL (≈ 141 µM) | 32 µg/mL (≈ 70.3 µM) | 0.5 µg/mL (≈ 1.1 µM) | 1 µg/mL (≈ 2.2 µM) | 16 µg/mL (≈ 35.1 µM) | 1 µg/mL (≈ 2.2 µM) | 16 µg/mL (≈ 35.1 µM) | 64 µg/mL (≈ 141 µM) | 64 µg/mL (≈ 141 µM) | 8 µg/mL (≈ 17.6 µM) | 8 µg/mL (≈ 17.6 µM) | 0.2 µg/mL (≈ 0.439 µM) | 2 µg/mL (≈ 4.39 µM) | 64 µg/mL (≈ 141 µM) | 256 µg/mL (≈ 562 µM) | 16 µg/mL (≈ 35.1 µM) | MIC (Klebsiella pneumoniae [18]): 8 µg/mL (≈ 17.6 µM); MIC (Escherichia coli [19]): 32 µg/mL (≈ 70.3 µM); MIC (Escherichia coli [20]): 512 µg/mL (≈ 1120 µM); MIC (Escherichia coli [21]): 256 µg/mL (≈ 562 µM); MIC (Escherichia coli [22]): 2 µg/mL (≈ 4.39 µM); MIC (Escherichia coli [23]): 32 µg/mL (≈ 70.3 µM); MIC (Klebsiella aerogenes [24]): 1 µg/mL (≈ 2.2 µM)
2 | CO[C@@]1(NC(=O)Cc2cccs2)C(=O)N2C(C(=O)O)=C(COC(N)=O)CS[C@@H]21 [CEFOXITIN] | 8 µg/mL (≈ 18.7 µM) | 8 µg/mL (≈ 18.7 µM) | 4 µg/mL (≈ 9.36 µM) | 128 µg/mL (≈ 299 µM) | 64 µg/mL (≈ 150 µM) | 4 µg/mL (≈ 9.36 µM) | 2 µg/mL (≈ 4.68 µM) | 4 µg/mL (≈ 9.36 µM) | 64 µg/mL (≈ 150 µM) | 8 µg/mL (≈ 18.7 µM) | 128 µg/mL (≈ 299 µM) | 512 µg/mL (≈ 1200 µM) | 8 µg/mL (≈ 18.7 µM) | 16 µg/mL (≈ 37.4 µM) | 4 µg/mL (≈ 9.36 µM) | 32 µg/mL (≈ 74.9 µM) | 4 µg/mL (≈ 9.36 µM) | 64 µg/mL (≈ 150 µM) | 8 µg/mL (≈ 18.7 µM) | 32 µg/mL (≈ 74.9 µM) | MIC (Klebsiella pneumoniae [18]): 8 µg/mL (≈ 18.7 µM); MIC (Escherichia coli [19]): 4 µg/mL (≈ 9.36 µM); MIC (Escherichia coli [20]): 32 µg/mL (≈ 74.9 µM); MIC (Escherichia coli [21]): 4 µg/mL (≈ 9.36 µM); MIC (Escherichia coli [22]): 32 µg/mL (≈ 74.9 µM); MIC (Escherichia coli [23]): 128 µg/mL (≈ 299 µM); MIC (Klebsiella aerogenes [24]): 512 µg/mL (≈ 1200 µM)
